Rows were chosen to be rich in hits. Some 1.4% of all compounds tested hit in one or more screens of this group.
Rev-erbA mod: modulators of Rev-erb alpha DNA binding, primary screen, biochemical, FITC-DNA, fluorescence polarization, uHTS. Nuclear receptor subfamily 1 group D member 1 (Homo sapiens), P20393. Rev-erbα–FITC-DNA binding, 90 min. activity, % at 10 µM. hit rate 0.79% among 370,000;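 active means activity above about 14%, limit read from the data; passing the limit was not always enough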;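 further: 0% = DMSO wells with 35 nM protein and 100% = DMSO wells with 750 nM protein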
PG9 Ab binder: binders of HIV-1 gp120 antibody PG9, primary screen, biochemical, TR-FRET | hit rate 0.43% among 360,000 | inhibition, % at 6.7 µM | TR-FRET gp120-PG9 antibody binding | AID 624416, 2012; in the data active means inhibition above about 8.5%
NR2E3 ag-1: inhibitors of NR2E3-RetCOR corepressor binding, primary screen, NR2E3 agonist project, biochemical, TR-FRET, GST-NR2E3, biotin-RetCOR. 1536-well. inhibition of corepressor binding, % at 4.78 µM. hit rate 0.12% among 320,000;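 active means percent inhibition above the cutoff of mean plus 3 SD of all tested compounds, set per screening campaign, cut at about 20% in these data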;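 further: 0% = DMSO wells and 100% = biotin wells as full block of FRET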
Target sequence (Q9Y5X4 whole entry, looked up): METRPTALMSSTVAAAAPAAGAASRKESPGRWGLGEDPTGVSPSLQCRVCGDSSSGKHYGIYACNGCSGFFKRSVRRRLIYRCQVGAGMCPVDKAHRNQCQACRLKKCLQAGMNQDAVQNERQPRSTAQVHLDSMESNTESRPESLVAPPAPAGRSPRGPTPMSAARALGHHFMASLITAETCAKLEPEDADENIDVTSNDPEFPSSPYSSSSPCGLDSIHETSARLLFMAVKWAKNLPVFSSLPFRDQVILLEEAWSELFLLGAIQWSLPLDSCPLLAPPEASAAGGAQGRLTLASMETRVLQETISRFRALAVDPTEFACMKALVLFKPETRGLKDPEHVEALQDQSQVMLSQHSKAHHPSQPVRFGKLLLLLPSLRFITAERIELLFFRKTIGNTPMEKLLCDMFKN
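System: GST-tagged NR2E3 plus biotinylated RetCOR corepressor; Buffer or medium: pH 7.5 Tris-based buffer; Probe or stimulus: RetCOR corepressor, biotinylated, 7 nM; Doses: compound at 4.8 µM, single dose; Schedule: 5 h incubation at 4 °C; Technique: time-resolved FRET; Evaluation: percent inhibition of TR-FRET ratio; Replication: one well per compound, singlicate testing.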
NR2E3 ag-2: NR2E3 agonists in two-hybrid cells, primary screen, cell-based, luminescence, CHO-S, Gal4-NCOR/VP16-NR2E3 | Photoreceptor-specific nuclear receptor (Homo sapiens), Q9Y5X4 | luciferase | inhibition of corepressor binding, % at 3.98 µM | hit rate 0.35% among 360,000 | AID 602229, 2012;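 active means inhibition above the mean of all tested compounds plus 3 SD, cut at about 70% in these data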;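 further: 0% = DMSO with NR2E3 transfected cells and 100% = cells lacking NR2E3 construct; higher means lower luciferase signal from less NR2E3 corepressor binding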
NR2E3 ag confirm: NR2E3 agonist confirmation in cells, cell-based, luminescence, CHO-S two-hybrid; shares compounds with NR2E3 ag-2; CHO-S mammalian two-hybrid NR2E3-NCOR, luciferase luminescence; inhibition, % at 3.98 µM; hit rate 51% among 2,300;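 active means average inhibition above a cutoff equal to the mean inhibition of all tested compounds plus one SD, cut at about 70% in these data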;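 further: 0% = DMSO in NR2E3 cells and 100% = DMSO in cells lacking NR2E3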
GAL4-VP16 luc: GAL4-VP16 reporter modulators, confirmation, counter-screen for NR2E3 agonist project, cell-based, luminescence, CHO-S, high throughput; shares compounds with NR2E3 ag-2; AID 624379, 2012; inhibition, % at 3.98 µM; hit rate 29% among 2,300; CHO-S GAL4-VP16 luciferase reporter;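 active means mean inhibition above a cutoff equal to the average over all tested compounds plus one standard deviation, cut at about 70% in these data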;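 further: luciferase from a UAS reporter driven by GAL4-VP16 transactivation; 0% = DMSO with VP16-transfected cells and 100% = DMSO with cells lacking VP16; higher means less reporter light so more repression of VP16 activity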
Starred values were filed as active, the others as inactive; . = no result shown.

SMILES	Rev-erbA mod	PG9 Ab binder	NR2E3 ag-1	NR2E3 ag-2	NR2E3 ag confirm	GAL4-VP16 luc
COc1cccc(/C=C2\CC3(OC(=O)C4CCCCC4)CCCN2C3)c1 (stereo unspecified)	-0.4	.	.	.	.	.
CC(c1nc2ccccc2[nH]1)n1c(=O)c(-c2cccnc2)nc2ccccc21 (stereo unspecified)	1.9	0.9	.	.	.	.
CC(C)(C)OC(=O)NCc1cc(F)ccc1/C=C/S(=O)(=O)NC1CCCC1	1.2	.	.	.	.	.
CNC(=O)CCc1nc(-c2ccc(C(C)C)cc2)no1	-1.5	.	.	.	.	.
CN(CC(=O)Nc1cccc(F)c1)C(=O)c1cccc(S(=O)(=O)N2CCN(Cc3ccccc3)CC2)c1	-9.4	-1.4	.	22.0	.	.
O=C(COc1ccc(Br)cc1Br)NC(=S)Nc1cccc(CO)c1	3.6	-2.9	-0.3	-12.2	.	.
COc1ccccc1CNc1nc(NCc2ccccc2SC)c2sccc2n1	1.0	0.3	.	80.1*	85.2*	69.7
O=C1CN(C(=O)COC(=O)c2cccs2)c2ccccc2N1	-3.4	1.5	-0.4	-9.3	.	.
Cc1cc(=O)oc2cc(OCC3CC(c4ccccc4)=NO3)ccc12 (stereo unspecified)	-0.7	.	1.6	-131.7	.	.
CN1CC=C(c2ccccc2)N(c2ccccc2)C1=O	-1.1	.	.	.	.	.
CCCCCCCCCCCCN1[C@@H](CC(=O)O)c2cc(C(F)(F)F)ccc2S1(=O)=O	-1.5	0.6	-3.1	53.4	98.2*	30.1
COc1ccc(NC(=O)C2Cc3c(-c4ccc(Cl)cc4)ccnc3O2)cc1OC (stereo unspecified)	-0.9	0.9	.	77.7*	82.4*	65.3
Nc1[nH]c(C(=O)c2ccccc2)c(-c2ccc(Br)cc2)c1C(=O)N1CCN(CCO)CC1	-6.7	.	.	.	.	.
Cc1ccc(C2/C(=C(/O)c3cnn(-c4ccccc4)c3C)C(=O)C(=O)N2CCN2CCOCC2)o1 (stereo unspecified)	-5.8	-0.6	-1.5	-93.0	.	.
Cc1cc(C)c2nc(SCC(=O)Nc3cc(C)on3)c(C)cc2c1	10.7	-0.3	0.3	-11.4	.	.
Cn1nnnc1Sc1ncnc2scc(-c3cnc(N)nc3)c12	-0.2	.	.	.	.	.
COc1ccc(NC(=O)C(C)N2c3cccc4cccc(c34)S2(=O)=O)cc1OC (stereo unspecified)	1.0	1.5	1.0	62.9	65.5	47.9
Cc1ccc(S(=O)(=O)N2C[C@H]3N(C(=O)OC(C)C)N(C(=O)OC(C)C)C[C@H](OC(=O)NCC4CCCCC4)[C@@]3(O)C2)cc1	.	.	.	57.1	70.5*	45.1
CCC[C@H]1[C@@H](OC(=O)NCc2cccs2)CC[C@@]23CCCN2C(=O)CCC[C@@H]13	6.2	.	.	.	.	.
CC(C)(C)c1ccc(-c2noc(CCC(=O)Nc3cccnc3)n2)cc1	0.7	-0.4	6.2	83.7*	75.1*	79.2*
CCOC(=O)c1c(NC(=O)COC(=O)c2nc(Cl)ccc2Cl)sc(C(=O)NC)c1C	5.1	7.0	-3.2	-10.5	.	.
CN(C)c1cccc(/C=C2\CC3(OC(=O)C4CCCC4)CCCN2C3)c1 (stereo unspecified)	6.0	.	.	.	.	.
CCCc1c(C(=O)N/N=C/c2ccc(C)o2)nnn1-c1nonc1N	-3.7	1.9	.	-19.3	.	.
COC(=O)C1CN(Cc2cn(Cc3ccc(C)cc3)nn2)CCS(=O)(=O)N1Cc1ccc(F)cc1 (stereo unspecified)	-7.7	.	.	.	.	.
Cc1cc(NNC(=O)c2cccc(C(F)(F)F)c2)nc2c1c(C)nn2C	-5.1	-0.8	4.0	53.3	87.3*	67.7
SMILES	Rev-erbA mod	PG9 Ab binder	NR2E3 ag-1	NR2E3 ag-2	NR2E3 ag confirm	GAL4-VP16 luc
CCN(CC)S(=O)(=O)c1ccc(N2CCOCC2)c(NC(=O)c2cccc3c(=O)c(C)c(-c4ccccc4)oc23)c1	5.6	-2.0	-1.4	-25.2	.	.
C=C(C)CSc1nnc(-c2cc(-c3ccccc3)n[nH]2)n1N	-6.2	.	.	.	.	.
O=C(CSc1cccc[n+]1[O-])c1cc2ccccc2o1	.	.	1.9	77.9*	-22.2	-15.6
O=C(CSc1ccccc1C(=O)O)Nc1ccc2c(c1)OCO2	-4.0	-0.6	4.1	13.6	.	.
CCCCCCCCCCCCN1[C@@H](CC(=O)O)c2cc(F)ccc2S1(=O)=O	2.8	1.1	0.3	94.8*	94.2*	39.9
Cc1ccc(C)c(NC(=O)c2ccccc2NS(=O)(=O)c2cc([N+](=O)[O-])ccc2C)c1	-0.5	-0.7	0.7	85.5*	99.3*	89.0*
COc1cc(C)ccc1OCC(=O)OCC(=O)c1[nH]c(C)c(C(C)=O)c1C	-3.7	0.3	.	-18.6	.	.
Cc1ccc2nc(N)[nH]c(=O)c2c1Sc1ccncc1	4.8	.	.	.	.	.
COc1ccc(NC(=O)C2Cc3c(-c4ccccc4)ccnc3O2)cc1OC (stereo unspecified)	.	.	.	77.5*	79.8*	70.7*
Clc1ccccc1-c1cnc2sc(NCc3ccc4c(c3)OCO4)nn12	2.7	1.8	.	56.8	36.9	42.2
COC(=O)[C@]12C[C@H](CC(=O)NCCC(C)C)C(=O)N(CCc3ccc(OC)c(OC)c3)C1=C[C@H](COCc1ccccc1)O[C@@H]2C	-6.5	.	.	.	.	.
CC(=O)Nc1ccc(OCc2cccc3ccccc23)cc1	4.2	-2.3	1.0	48.5	46.5	44.3
COc1ccc2oc(C(=O)NCc3cc(OC)c(OC)cc3OC)c(C)c2c1	4.3	-2.0	2.9	74.7*	43.5	52.8
CCCCOc1ccc(CONS(=O)(=O)c2ccc(NC(C)=O)cc2)cc1Cl	2.0	-1.1	-5.0	49.8	81.2*	53.9
COc1ccc2oc(C(=O)OCC(=O)N3CCN(S(=O)(=O)c4ccccc4)CC3)c(C)c2c1	0.0	-1.0	-6.4	50.6	90.1*	71.5*
CCCCNS(=O)(=O)CC1NCc2ccccc21 (stereo unspecified)	2.7	.	.	.	.	.
CN(CC(=O)Nc1cccc(F)c1)C(=O)c1ccc(N2CCCC2)c([N+](=O)[O-])c1	-0.9	-0.8	-4.1	63.1	18.7	23.3
S=C(Nc1ccccc1Br)OCCN1CCCC12CCC(c1ccccc1)CC2 (stereo unspecified)	0.9	.	.	.	.	.
C=CCn1c(O)c(N=NC(=S)Nc2ccccc2F)c2ccccc21	-6.0	-1.8	4.3	86.2*	22.8	32.5
CC(C)Nc1nc(-c2ccccn2)nc(-c2ccccc2)c1C#N	8.4	-1.4	4.6	2.7	.	.
CCOC(=O)Cc1csc(NC(=O)c2ccc(Br)s2)n1	.	.	6.8	.	.	.
COc1cc(/C=C/C(=O)c2ccccc2)cc(OC)c1OC	3.8	.	.	.	.	.

Screening results deposited in PubChem by several laboratories.
